Values after ≈ are worked out from the molar mass of the structure shown. Active and inactive are the calls of the source. The calls are words filed in the database; no cut-off is given here.
Columns and labels:
[1] = C18 corasil-octanol partition coefficient, log P of the compound in 0.01 M phosphate buffer at pH 7 by LC on C18 Corasil coated with 1-octanol; settings: octanol/0.01 M phosphate buffer (C18 Corasil-octanol)
Staphylococcus aureus [2] = assay: Antibacterial activity against Staphylococcus aureus at 200 ug/ml; format: functional, organism-based
[3] = C18 corasil-25 wt % MeOH partition coefficient, log K of the compound in 0.001 M phosphate buffer; settings: pH 7.4
Mycolicibacterium phlei [4] = assay: Antibacterial activity against Mycobacterium phlei; format: functional
Procedure, shortened: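 MIC by standard agar dilution, run in duplicate; estimated standard deviation under 0.15 log units; reported as log 1/MIC (molar).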

Staphylococcus aureus [5] = assay: Antibacterial activity against Staphylococcus aureus; format: functional
Mycolicibacterium phlei [6] = assay: Antibacterial activity against Mycobacterium phlei at 640 ug/ml; format: functional, organism-based

Compound | logD [1] | log K [3] | MIC (Mycolicibacterium phlei [4]) [µg/mL] | MIC (Staphylococcus aureus [5]) [µg/mL] | Activity (Staphylococcus aureus [2]) | Activity (Mycolicibacterium phlei [6])
CCCCC/C=C/NC=O |  |  | 40 (≈ 283 µM) |  | inactive | 
CC(=O)Oc1ccc(/C=C/NC=O)cc1 | 1.32 | 0.16 | 640 (≈ 3120 µM) |  | inactive | 
CC(C)Oc1ccc(/C=C/NC=O)cc1 | 2.61 | 0.93 | 320 (≈ 1560 µM) |  | inactive | 
O=CN/C=C/c1cccc2ccccc12 |  |  | 80 (≈ 406 µM) |  | inactive | 
O=CN/C=C/c1ccc2ccccc2c1 | 3.22 | 1.16 | 20 (≈ 101 µM) |  | inactive | 
O=CN/C=C/c1ccc(S(=O)(=O)c2ccccc2)cc1 | 1.95 | 0.78 | 320 (≈ 1110 µM) |  | inactive | 
O=CN/C=C/c1ccc(C(F)(F)F)cc1 | 3.06 | 1.09 | 80 (≈ 372 µM) | 100 (≈ 465 µM) |  | 
CCCCOc1ccc(/C=C/NC=O)cc1 | 3.32 | 1.62 | 80 (≈ 365 µM) |  | inactive | 
O=CN/C=C/c1cccs1 |  |  | 320 (≈ 2090 µM) | 25 (≈ 163 µM) |  | 
O=CN/C=C/c1ccccc1 | 1.95 | 0.21 | 640 (≈ 4350 µM) | 50 (≈ 340 µM) |  | 
O=CN/C=C/C1CCCCC1 |  |  | 160 (≈ 1040 µM) |  | inactive | 
O=CN/C=C/c1ccc(O)cc1 |  |  |  |  | inactive | inactive
O=CN/C=C/c1ccco1 |  |  |  |  | inactive | inactive
CCN(CC)c1ccc(/C=C/NC=O)cc1 | 2.9 |  | 320 (≈ 1470 µM) |  | inactive | 

More lines, main results first:

logD [1] | log K [3] | MIC (Mycolicibacterium phlei [4]) [µg/mL] | MIC (Staphylococcus aureus [5]) [µg/mL] | Compound | Activity (Staphylococcus aureus [2]) | Activity (Mycolicibacterium phlei [6])
2.03 | 0.48 | 640 (≈ 3360 µM) |  | CN(C)c1ccc(/C=C/NC=O)cc1 | inactive | 
2.31 | 0.65 | 40 (≈ 209 µM) |  | CCOc1ccc(/C=C/NC=O)cc1 | inactive | 
2.45 | 0.66 | 40 (≈ 248 µM) |  | Cc1ccc(/C=C/NC=O)cc1 | inactive | 
3.18 | 1.14 | 160 (≈ 586 µM) | 200 (≈ 732 µM) | O=CN/C=C/c1ccc(I)cc1 |  | 
1.62 | 0.04 | 640 (≈ 3720 µM) |  | N#Cc1ccc(/C=C/NC=O)cc1 | inactive | 
2.87 | 0.96 | 160 (≈ 708 µM) | 100 (≈ 442 µM) | O=CN/C=C/c1ccc(Br)cc1 |  | 
1.94 | 0.24 | 320 (≈ 1670 µM) | 3 (≈ 15.6 µM) | O=CN/C=C/c1ccc([N+](=O)[O-])cc1 |  | 
1.94 | 0.28 | 80 (≈ 451 µM) |  | COc1ccc(/C=C/NC=O)cc1 | inactive | 
2.11 | 0.33 | 160 (≈ 969 µM) |  | O=CN/C=C/c1ccc(F)cc1 | inactive | 
2.55 | 0.77 | 40 (≈ 207 µM) | 100 (≈ 517 µM) | CSc1ccc(/C=C/NC=O)cc1 |  | 
2.7 | 0.79 | 80 (≈ 440 µM) | 200 (≈ 1100 µM) | O=CN/C=C/c1ccc(Cl)cc1 |  | 
3.82 | 1.71 | 80 (≈ 394 µM) | 200 (≈ 984 µM) | CC(C)(C)c1ccc(/C=C/NC=O)cc1 |  | 

From ChEMBL document CHEMBL3272099, “Antibacterial activity of N-(beta-styryl) formamides related to tuberin” (J Med Chem, 1978)
